According to ChEMBL document CHEMBL1122579, “Synthesis and biological activity of nucleosides and nucleotides related to the antitumor agent 2-beta-D-ribofuranosylthiazole-4-carboxamide” (J Med Chem, 1984):

Tests used:
[1] = tested on: Mus musculus; test: Mice were inoculated intraperitoneally with L1210 leukemia cells and the percentage ILS of the mice with the compound was evaluated at a dose of 400 mg/kg; type: functional; conditions: L1210, ip, route intraperitoneal
Summary of the method: (§1)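 Mice implanted ip with L1210 leukemia, in groups of six, with 36 untreated controls. Drug given ip on days 1-5 at 50-800 mg/kg. Endpoint was median life span in days, with percent increase in life span (ILS) relative to untreated controls. Body weight change was taken as day 5 minus day 1 average weight.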

[2] = tested on: Mus musculus; test: Mice were inoculated intraperitoneally with L1210 leukemia cells and the median life span of the mice with the compound was evaluated at a dose of 100 mg/kg; type: functional; conditions: route intraperitoneal; summary of the method: as §1
[3] = tested on: Mus musculus; test: Mice were inoculated intraperitoneally with L1210 leukemia cells and the percentage ILS of the mice with the compound was evaluated at a dose of 100 mg/kg; type: functional; conditions: L1210, ip, route intraperitoneal; summary of the method: as §1
[4] = tested on: Mus musculus; test: Mice were inoculated intraperitoneally with L1210 leukemia cells and the percentage ILS of the mice with the compound was evaluated at a dose of 200 mg/kg; type: functional; conditions: L1210, ip, route intraperitoneal; summary of the method: as §1
[5] = tested on: Mus musculus; test: Mice were inoculated intraperitoneally with L1210 leukemia cells and the change in body weight of the mice with the compound was evaluated at a dose of 400 mg/kg; type: functional; conditions: route intraperitoneal
Summary of the method: (§2)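 Mice received intraperitoneally implanted L1210 leukemia, with groups of six treated mice and 36 untreated controls. Compound was given intraperitoneally on days 1-5. Body weight change was the average weight on day 5 minus the average on day 1, in grams. Median life span and % ILS were recorded against the untreated controls.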

[6] = tested on: Mus musculus; test: Mice were inoculated intraperitoneally with L1210 leukemia cells and the median life span of the mice with the compound was evaluated at a dose of 50 mg/kg; type: functional; conditions: route intraperitoneal; summary of the method: as §1
[7] = tested on: Mus musculus; test: Mice were inoculated intraperitoneally with L1210 leukemia cells and the change in body weight of the mice with the compound was evaluated at a dose of 200 mg/kg; type: functional; conditions: route intraperitoneal; summary of the method: as §2
[8] = tested on: Mus musculus; test: Mice were inoculated intraperitoneally with L1210 leukemia cells and the median life span of the mice with the compound was evaluated at a dose of 200 mg/kg; type: functional; conditions: route intraperitoneal; summary of the method: as §1
[9] = tested on: Mus musculus; test: Mice were inoculated intraperitoneally with L1210 leukemia cells and the change in body weight of the mice with the compound was evaluated at a dose of 100 mg/kg; type: functional; conditions: route intraperitoneal; summary of the method: as §2
[10] = tested on: Mus musculus; test: Mice were inoculated intraperitoneally with L1210 leukemia cells and the median life span of the mice with the compound was evaluated at a dose of 400 mg/kg; type: functional; conditions: route intraperitoneal; summary of the method: as §1
[11] = tested on: Mus musculus; test: Mice were inoculated intraperitoneally with L1210 leukemia cells and the change in body weight of the mice with the compound was evaluated at a dose of 50 mg/kg; type: functional; conditions: route intraperitoneal; summary of the method: as §2
[12] = tested on: Mus musculus; test: Mice were inoculated intraperitoneally with L1210 leukemia cells and the percentage ILS of the mice with the compound was evaluated at a dose of 50 mg/kg; type: functional; conditions: L1210, ip, route intraperitoneal; summary of the method: as §1
[13] = tested on: T-cells (human); test: Compound was evaluated for the cytotoxicity to T cells in the presence of 2'-deoxyguanosine and expressed as ED50
[14] = target: purine nucleoside phosphorylase (human) (UniProt P00491); test: Compound was evaluated for the concentration which […] inosine phosphorolysis by human lymphoblast purine nucleoside phosphorylase and expressed as IC50
[15] = species: Mus musculus; test: Compound was evaluated for the cytotoxicity to L1210 leukemia cells in culture at ~1.6-fold higher concentrations and expressed as ID50; type: functional; conditions: read-out: ID50 (the source's name)
[16] = tested on: Mus musculus; test: Mice were inoculated intraperitoneally with L1210 leukemia cells and the percentage ILS of the mice with the compound was evaluated at a dose of 800 mg/kg; type: functional; conditions: L1210, ip, route intraperitoneal; summary of the method: as §1
[17] = tested on: Mus musculus; test: Mice were inoculated intraperitoneally with L1210 leukemia cells and the change in body weight of the mice with the compound was evaluated at a dose of 800 mg/kg; type: functional; conditions: route intraperitoneal; summary of the method: as §2
[18] = tested on: Mus musculus; test: Mice were inoculated intraperitoneally with L1210 leukemia cells and the median life span of the mice with the compound was evaluated at a dose of 800 mg/kg; type: functional; conditions: route intraperitoneal; summary of the method: as §1
[19] = tested on: Mus musculus; test: Mice were inoculated intraperitoneally with L1210 leukemia cells and the median life span of the mice with the compound was evaluated at a dose of 25 mg/kg; type: functional; conditions: route intraperitoneal
[20] = tested on: Mus musculus; test: Mice were inoculated intraperitoneally with L1210 leukemia cells and the change in body weight of the mice with the compound was evaluated at a dose of 25 mg/kg; type: functional; conditions: route intraperitoneal
[21] = tested on: Mus musculus; test: Mice were inoculated intraperitoneally with L1210 leukemia cells and the percentage ILS of the mice with the compound was evaluated at a dose of 25 mg/kg; type: functional; conditions: L1210, ip, route intraperitoneal

Compound	ILS at 400 mg/kg [1]	Median life span [2]	ILS at 100 mg/kg [3]	ILS at 200 mg/kg [4]	Body weight change [5]	Median life span [6]	Body weight change [7]	Median life span [8]	Body weight change [9]	Median life span [10]	Body weight change [11]	ILS at 50 mg/kg [12]	IC50 [15]	ILS at 800 mg/kg [16]	Body weight change [17]	Median life span [18]	also measured
NC(=O)c1csc([C@@H]2O[C@@H]3COP(=O)(O)O[C@H]3[C@H]2O)n1	55%	14.3 days	23%	52%	-3.1 g	13.3 days	-1.9 g	17.7 days	-0.6 g	18 days	-1.1 g	14%					
N=C(N)c1csc([C@@H]2O[C@H](CO)[C@@H](O)[C@H]2O)n1																	EC50 [13]: 77 µM; IC50 [14]: 300 µM
NC(=O)c1csc([C@@H]2O[C@H](COP(=O)(O)O)[C@@H](O)[C@H]2O)n1	83%	15.5 days	86%	159%	-2 g	11.3 days	-1.4 g	21.5 days	-1 g	15.2 days	-0.6 g	36%	3.2 µM	96%	-3.6 g	16.3 days	
NC(=O)c1csc([C@@H]2O[C@H](CO)[C@@H](O)[C@H]2O)n1 [TIAZOFURIN]	100%	14.8 days	82%	103%	-3.9 g	13.5 days	-2.9 g	16.5 days	-2.5 g	16.2 days	-2.1 g	66%	1.9 µM	85%	-4.4 g	15 days	Median life span [19]: 12.8 days; Body weight change [20]: -2.6 g; ILS at 25 mg/kg [21]: 58%
